Test results reported in ChEMBL document CHEMBL4513216, “Probing the Open Global Health Chemical Diversity Library for Multistage-Active Starting Points for Next-Generation Antimalarials” (ACS Infect Dis, 2020).

Experiment: Toxicity liver stage against HepG2, at 10uM
Format: cell-based
Set-up: test concentration 10 uM, cell line HepG2-A16-CD81EGFP
Settings: human, HepG2-A16-CD81EGFP cells; read-out: INHIBITION
In short: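 Uninfected HepG2-A16-CD81EGFP cells, 3 × 10^3 per well, 1536-well, plated on prespotted compound at 10 μM final, parasite-free screening media added to match infected plates; puromycin 10 μM positive, DMSO 0.5% negative; run in parallel with 48 h PbLuc assay at 37 °C, 5% CO2; viability by CellTiter-Glo luminescence, normalized to controls.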

CCNc1nc2c(s1)C(=O)CN(C(=O)NCc1ccccc1)C2
cytotoxicity at 10 µM: 59.1%

COCCN(Cc1ccc(C)cc1)CC1CCOC1 (stereo unspecified)
cytotoxicity at 10 µM: -9.06%

COc1ncc(-c2nccn2C(C)CCn2cccn2)cn1 (stereo unspecified)
cytotoxicity at 10 µM: 0.728%

CCC(C)Oc1ccc(CNCCc2c[nH]cn2)cc1Cl (stereo unspecified)
cytotoxicity at 10 µM: 1.09%

Cc1n[nH]c(C)c1CCCNCc1cn(CCC(N)=O)c2ccccc12
cytotoxicity at 10 µM: 8.45%

CC(c1cccs1)N(C)Cc1cnc(-c2ccccn2)nc1 (stereo unspecified)
cytotoxicity at 10 µM: -6.3%

CCc1cnc(N)nc1NCCC(=O)NC1CCCCC1
cytotoxicity at 10 µM: -42.1%

O=C(N1CCOCC1)N1CCc2[nH]nc(COc3cccc(Cl)c3)c2C1
cytotoxicity at 10 µM: -42.2%

Cc1nc2ccc(CN3CC4(CCOC4)CCC3=O)cc2[nH]1 (stereo unspecified)
cytotoxicity at 10 µM: 11.7%

CC(C)(C)c1nc(CN2CCc3onc(-c4cccc(F)c4)c3C2)no1
cytotoxicity at 10 µM: 6.2%

COc1ccc(OC2CCN(C(=O)C3CCCN(C)C3)CC2)cc1 (stereo unspecified)
cytotoxicity at 10 µM: -59.6%

CC1=CC(C)(C)N(CN2C(=O)c3ccccc3C2=O)c2ccc(C)cc21
cytotoxicity at 10 µM: -3.49%

Cc1sc2nc(CCN)nc(N3CCN(S(C)(=O)=O)CC3)c2c1C
cytotoxicity at 10 µM: -32%

Cc1nc(-c2cc(Cl)cc3c2OC(CN)C3)c[nH]1 (stereo unspecified)
cytotoxicity at 10 µM: -1.11%

CC(c1cccnc1)N(C)Cc1cc(O)c2cc(F)ccc2n1 (stereo unspecified)
cytotoxicity at 10 µM: 10.8%

CC(C)C1CN(c2cccc(C#N)n2)CCCN1Cc1ccc(F)cc1 (stereo unspecified)
cytotoxicity at 10 µM: 10%

CCCc1nc(NCc2c(C)nn(CCC)c2C)c2cnn(C)c2n1
cytotoxicity at 10 µM: 9.66%

CN(Cc1cc(C2CC2)[nH]n1)C(=O)C(c1cccnc1)N1CCCC1 (stereo unspecified)
cytotoxicity at 10 µM: -48.1%

Cc1ccnc(CC(C)N(C)c2cc(CN)nc(C)n2)c1 (stereo unspecified)
cytotoxicity at 10 µM: -48.9%

O=C(Nc1nncs1)N1CCC(CCO)CC1
cytotoxicity at 10 µM: -2.48%

CN(Cc1n[nH]c2c1CCC2)C(=O)c1cccc(CCC(C)(C)O)c1
cytotoxicity at 10 µM: 3.01%

O=C1CC(c2ccc(CO)o2)c2cnn(Cc3ccco3)c2N1 (stereo unspecified)
cytotoxicity at 10 µM: 2.77%

CC(Cc1cncs1)Nc1ncnc2cccc(F)c12 (stereo unspecified)
cytotoxicity at 10 µM: 17.5%

CN(CCc1ccccn1)C(=O)c1cn2c(n1)CNCC2
cytotoxicity at 10 µM: -43.5%

Cc1ccc(-c2c(C(=O)NC3CCN(C)CC3)csc2C)cc1
cytotoxicity at 10 µM: -130%

CCc1ccc(C(=O)N2CCN(Cc3ccc(F)cc3)CC2)s1
cytotoxicity at 10 µM: 13.4%

O=C(Cc1ccccc1F)NCCN1CCOCC1
cytotoxicity at 10 µM: -46.1%

Cc1ccccc1N1CCN(c2cc(N(C)C)ncn2)C(C)C1 (stereo unspecified)
cytotoxicity at 10 µM: 19.7%

O=C1CC(c2ccccc2F)c2c(n(C3CCCC3)[nH]c2=O)N1 (stereo unspecified)
cytotoxicity at 10 µM: -5.07%

O=C1CC(c2ccccc2)c2cnn(C3CCCC3)c2N1 (stereo unspecified)
cytotoxicity at 10 µM: 1.5%

O=C(O)CCc1cc2n(n1)CCCN(C(=O)c1cc3ccccc3s1)C2
cytotoxicity at 10 µM: 0.45%

COc1ccc2cc(C3CN(C(=O)C4CCOCC4)CCO3)ccc2c1 (stereo unspecified)
cytotoxicity at 10 µM: -8.68%

CC(O)CN1CCN(C(=O)c2cc3ccccc3n2C)CC1 (stereo unspecified)
cytotoxicity at 10 µM: 2.99%

CCc1nc(CN(C(C)=O)C2CCN(CCc3ccncc3)C2)no1 (stereo unspecified)
cytotoxicity at 10 µM: -22.3%

COc1cc(C(=O)N2CCCS2(=O)=O)ccc1OC(C)C
cytotoxicity at 10 µM: -17.6%

COC(=O)c1cccn1C1CCN(Cc2cnc3ccccn23)CC1
cytotoxicity at 10 µM: -8.86%

Cc1nn(CC(C)C)c(N(C)C)c1CNCc1cc2ccccc2[nH]1
cytotoxicity at 10 µM: -2.77%

COc1cccc(-n2nnc(C(=O)N3CCN(C)CC3C)c2C)c1 (stereo unspecified)
cytotoxicity at 10 µM: -4.05%

Cn1cc(CC(=O)N2CCC(Nc3cccnn3)CC2)c2ccccc21
cytotoxicity at 10 µM: -9.24%

CCNCc1ccc(OCc2ccc3c(c2)OCCO3)cc1
cytotoxicity at 10 µM: 2.44%

Cc1ccc(CN2Cc3ccccc3OC3(CCC(CO)CC3)C2)s1 (stereo unspecified)
cytotoxicity at 10 µM: -3.11%

Cc1cc(C(=O)N2CCn3cc(CN4CCOCC4)nc3C2)no1
cytotoxicity at 10 µM: -75.7%

Cc1ccc(S(=O)(=O)N2CCc3nc(C4CCNCC4)ncc3C2)cc1
cytotoxicity at 10 µM: -3.24%

O=C(NCc1ccco1)[C@@H]1CCO[C@@H]2CCN(CC3CC3)C[C@@H]21
cytotoxicity at 10 µM: -78.7%

Cn1cc(N2CCC3(CCCN(Cc4ccc(F)cc4)C3)C2=O)cn1 (stereo unspecified)
cytotoxicity at 10 µM: -73.4%

CO[C@@H]1CC[C@H]2[C@H]1OCCN2C(=O)c1ccc(C)nc1
cytotoxicity at 10 µM: -143%

FC1(F)CCN(Cc2cccnc2)CC12CCN(c1ccccn1)C2 (stereo unspecified)
cytotoxicity at 10 µM: 23%

O=C(c1cc[nH]n1)N1CCc2onc(COc3cccnc3)c2C1
cytotoxicity at 10 µM: -70.3%

O=C(CCC1CCCC1)NCCn1nc(C2CCNC2)c2nccnc21 (stereo unspecified)
cytotoxicity at 10 µM: 6.28%

CC(=O)N1CCCCCC1C1CCN(Cc2nnc(C(C)(C)C)o2)CC1 (stereo unspecified)
cytotoxicity at 10 µM: -42.3%

c1cc(COC[C@@H]2CCC[C@@]23CNCCO3)ccn1
cytotoxicity at 10 µM: 1.26%

Cc1ccc(CN2CCC3(CC2)CN(c2ccccc2)C(=O)CO3)o1
cytotoxicity at 10 µM: -116%

c1ccc(N2CCCC3(COCCN(c4nccs4)C3)C2)nc1 (stereo unspecified)
cytotoxicity at 10 µM: -8.89%

Cc1cccc(N2CC[C@@H]3CN(Cc4csc(C)n4)CCO[C@@H]3C2)n1
cytotoxicity at 10 µM: -4.51%

CC(C)Cn1cc2nc(N3CCC(O)CC3)[nH]cc-2c1=O
cytotoxicity at 10 µM: 5.92%

CCN(CC)c1ccc(C2c3c(n[nH]c3C)N=C3COC(=O)C32)cc1 (stereo unspecified)
cytotoxicity at 10 µM: 4.33%
